From ChEMBL document CHEMBL4364301 (Eur J Med Chem, 2019) come the findings set out here.

Type in all cases: functional
In assay [1] the test system is LNCaP. The assay is described as follows: Antiproliferative activity against human LNCAP cells assessed as reduction in cell growth incubated for 96 hrs by propidium iodide based 2D monolayer assay. Summed up: (§1)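 After 24 h recovery, compound in medium or medium alone (control wells) was added at 10 half-log concentrations from 0.0032 to 100 µM, in triplicate, with at most 0.3% DMSO. After 96 h, wells were PBS-washed, stained with 7 µg/ml PI and 0.1% Triton X-100, and fluorescence read at 530/620 nm. IC50 came from a 4-parameter fit, geometric mean.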

In assay [2] the test system is CWR22R. The assay is described as follows: Antiproliferative activity against human 22Rv1 cells assessed as reduction in cell growth incubated for 96 hrs by propidium iodide based 2D monolayer assay. The following applies: 22Rv1, 96 h. An outline of the steps: as §1
The subject of assay [3] is VCaP. Description: Antiproliferative activity against human VCaP cells assessed as reduction in cell growth incubated for 96 hrs by propidium iodide based 2D monolayer assay. Summed up: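 VCaP cells in RPMI 1640 with 10% FCS at 37 °C, 5% CO2, seeded 4,000–20,000 cells/well and left 24 h before dosing. Compounds from DMSO stocks were diluted in half-log steps in medium, 10 concentrations 0.0032–100 μM, triplicate wells, max 0.3% DMSO. After 96 h, cells were washed, stained with 7 μg/ml propidium iodide plus 0.1% Triton X-100 for 1–2 h at room temperature, and fluorescence read at ex 530/em 620 nm.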

Assay [4] relates to DU-145. Description: Antiproliferative activity against human DU145 cells assessed as reduction in cell growth incubated for 96 hrs by propidium iodide based 2D monolayer assay. The following applies: DU-145, 96 h. An outline of the steps:
as §1

What is called IC50 is the midpoint of a concentration-inhibition curve.

For `CC(O)(COc1ccc(C#N)cc1)C(=O)Nc1cccc(S(F)(F)(F)(F)F)c1` (racemic), the IC50 was 30 µM in assay [1], 32.5 µM in assay [2], 26.6 µM in assay [3] and 42.6 µM in assay [4].

Regarding `CC(O)(COc1cccc(OC(F)(F)F)c1)C(=O)Nc1ccc(S(F)(F)(F)(F)F)cc1` (racemic), the IC50 in assay [1] is 11 µM; in assay [2], 17.3 µM; in assay [3] it was 18.3 µM; in assay [4] it was 18.4 µM.

Turning to `CC(O)(COc1cccc(OC(F)(F)F)c1)C(=O)Nc1cccc(S(F)(F)(F)(F)F)c1` (racemic), the IC50 in assay [1] came out at 15.2 µM; in assay [2], 18.8 µM; in assay [3], 28.6 µM; in assay [4] it was 30.1 µM.

For the compound `CC(O)(CS(=O)(=O)c1ccc(S(F)(F)(F)(F)F)cc1)C(=O)Nc1ccc(C#N)cc1C(F)(F)F` (racemic), the IC50 in assay [1] was 17.8 µM; in assay [2], 19.4 µM; in assay [3], 43 µM; in assay [4] it was 25.6 µM.

As for `CC(O)(COc1ccc(S(F)(F)(F)(F)F)cc1)C(=O)Nc1ccc(C#N)cc1C(F)(F)F` (racemic), the IC50 was 12.3 µM in assay [1], 14.7 µM in assay [2], 25.5 µM in assay [3] and 16 µM in assay [4].

For `CC(O)(CSc1ccc(OC(F)(F)F)cc1)C(=O)Nc1cccc(S(F)(F)(F)(F)F)c1` (racemic), the IC50 in assay [1] is 10.3 µM; in assay [2] it was 17 µM; in assay [3] it was 28.5 µM; in assay [4], 24.7 µM.

Regarding `CC(O)(COc1ccc(C#N)c(F)c1)C(=O)Nc1cccc(S(F)(F)(F)(F)F)c1` (racemic), the IC50 in assay [1] stood at 83.7 µM; in assay [2], 63.4 µM; in assay [3], 91.9 µM; in assay [4], 74.8 µM.

For `CC(O)(CSc1ccccc1OC(F)(F)F)C(=O)Nc1cccc(S(F)(F)(F)(F)F)c1` (racemic), the IC50 in assay [1] was 10 µM; in assay [2] it was 13.9 µM; in assay [3], 12.6 µM; in assay [4] it was 17.5 µM.

In the case of `CC(O)(COc1ccc(S(F)(F)(F)(F)F)cc1)C(=O)Nc1ccc(S(F)(F)(F)(F)F)cc1` (racemic), the IC50 in assay [1] came to 9.8 µM; in assay [2], 13 µM; in assay [3] it was 9.3 µM; in assay [4] it was 24.9 µM.

As to `CC(O)(COc1ccc(S(F)(F)(F)(F)F)cc1)C(=O)Nc1ccc([N+](=O)[O-])c(C(F)(F)F)c1` (racemic), the IC50 in assay [1] was found to be 100 µM; in assay [2], 14.1 µM; in assay [3], 100 µM; in assay [4], 21.2 µM.

In the case of `CC(O)(COc1ccc(S(F)(F)(F)(F)F)cc1)C(=O)Nc1ccc([N+](=O)[O-])cc1C(F)(F)F` (racemic), the half-maximal inhibitory concentration (IC50) in assay [1] is 14.8 µM; in assay [2] it was 17.1 µM; in assay [3] it was 26.1 µM; in assay [4] it was 15.4 µM.

Consider `CC(O)(COc1ccc(C#N)cc1C(F)(F)F)C(=O)Nc1cccc(S(F)(F)(F)(F)F)c1` (racemic), for which the IC50 is 16.4 µM in assay [1], 18.3 µM in assay [2], 30.6 µM in assay [3] and 22.8 µM in assay [4].

As to `CC(O)(COc1cccc(S(F)(F)(F)(F)F)c1)C(=O)Nc1ccc([N+](=O)[O-])cc1C(F)(F)F` (racemic), the IC50 in assay [1] came out at 12.1 µM; in assay [2] it was 15.5 µM; in assay [3], 20.3 µM; in assay [4] it was 18 µM.

With `CC(O)(COc1ccc(OC(F)(F)F)cc1)C(=O)Nc1ccc(S(F)(F)(F)(F)F)cc1` (racemic), the IC50 stood at 18.6 µM in assay [1], 27.9 µM in assay [2], 12.8 µM in assay [3] and 24.8 µM in assay [4].

With `CC(O)(COc1ccc(S(F)(F)(F)(F)F)cc1)C(=O)Nc1ccc(C#N)c(C(F)(F)F)c1` (racemic), the IC50 in assay [1] is 11.5 µM; in assay [2] it was 28.2 µM; in assay [3], 30.1 µM; in assay [4], 25.5 µM.

Consider `CC(O)(COc1cccc(C(F)(F)F)c1)C(=O)Nc1cccc(S(F)(F)(F)(F)F)c1` (racemic), for which the IC50 came out at 28.8 µM in assay [1], 28.9 µM in assay [2], 22.5 µM in assay [3] and 31.7 µM in assay [4].

Take `CC(O)(COc1cccc(S(F)(F)(F)(F)F)c1)C(=O)Nc1ccc(S(F)(F)(F)(F)F)cc1` (racemic): the IC50 was 12 µM in assay [1], 17.6 µM in assay [2], 11.4 µM in assay [3] and 29.6 µM in assay [4].

On to `CC(O)(CS(=O)(=O)c1ccc(S(F)(F)(F)(F)F)cc1)C(=O)Nc1ccc([N+](=O)[O-])c(C(F)(F)F)c1` (racemic), for which the IC50 in assay [1] was 10 µM; in assay [2] it was 14.7 µM; in assay [3], 19.2 µM; in assay [4] it was 17.7 µM.

In the case of `CC(O)(COc1ccc(S(F)(F)(F)(F)F)cc1)C(=O)Nc1cccc(S(F)(F)(F)(F)F)c1` (racemic), the IC50 in assay [1] stood at 8 µM; in assay [2] it was 10.2 µM; in assay [3] it was 8 µM; in assay [4], 12.8 µM.

With `CC(O)(COc1ccccc1OC(F)(F)F)C(=O)Nc1ccc(S(F)(F)(F)(F)F)cc1` (racemic), the IC50 in assay [1] is 8.9 µM; in assay [2], 7.3 µM; in assay [3], 9.7 µM; in assay [4], 16.8 µM.

In the case of `CC(O)(CS(=O)(=O)c1cccc(S(F)(F)(F)(F)F)c1)C(=O)Nc1ccc([N+](=O)[O-])c(C(F)(F)F)c1` (racemic), the IC50 turned out to be 13.8 µM in assay [1], 14.8 µM in assay [2], 24.6 µM in assay [3] and 17.2 µM in assay [4].

On to `CC(O)(COc1ccc(C#N)cc1)C(=O)Nc1ccc(S(F)(F)(F)(F)F)cc1` (racemic), for which the IC50 in assay [1] is 100 µM; in assay [2], 26.1 µM; in assay [3], 100 µM; in assay [4] it was 32.2 µM.

On to `CC(O)(COc1cccc(S(F)(F)(F)(F)F)c1)C(=O)Nc1ccc(C#N)c(C(F)(F)F)c1` (racemic), for which the IC50 in assay [1] came out at 9.8 µM; in assay [2] it was 10.7 µM; in assay [3] it was 8 µM; in assay [4] it was 16 µM.

Consider `CC(O)(COc1ccccc1C(F)(F)F)C(=O)Nc1cccc(S(F)(F)(F)(F)F)c1` (racemic), for which the IC50 in assay [1] was found to be 26.3 µM; in assay [2], 34.9 µM; in assay [3], 36.7 µM; in assay [4] it was 52.2 µM.

Take `CC(O)(COc1cccc(C(F)(F)F)c1)C(=O)Nc1ccc(S(F)(F)(F)(F)F)cc1` (racemic): the IC50 in assay [1] turned out to be 24.7 µM; in assay [2], 14.6 µM; in assay [3], 24.7 µM; in assay [4], 21.9 µM.

With `CC(O)(CSc1cccc(OC(F)(F)F)c1)C(=O)Nc1cccc(S(F)(F)(F)(F)F)c1` (racemic), the IC50 turned out to be 10.9 µM in assay [1], 18.7 µM in assay [2], 17.5 µM in assay [3] and 25 µM in assay [4].

With `CC(O)(COc1ccc(OC(F)(F)F)cc1)C(=O)Nc1cccc(S(F)(F)(F)(F)F)c1` (racemic), the IC50 in assay [1] was found to be 12.7 µM; in assay [2] it was 12.9 µM; in assay [3], 20.2 µM; in assay [4] it was 19.1 µM.

For the compound `CC(O)(COc1ccc(C(F)(F)F)cc1)C(=O)Nc1cccc(S(F)(F)(F)(F)F)c1` (racemic), the IC50 in assay [1] turned out to be 9.6 µM; in assay [2], 3.6 µM; in assay [3] it was 13.3 µM; in assay [4], 13.6 µM.

On to `CC(O)(COc1cccc(S(F)(F)(F)(F)F)c1)C(=O)Nc1ccc(C(F)(F)F)cc1` (racemic), for which the concentration for half-maximal inhibition (IC50) in assay [1] worked out at 12.8 µM; in assay [2] it was 15.8 µM; in assay [3], 23.8 µM; in assay [4], 21 µM.

For `CC(O)(COc1ccc(C#N)c(F)c1)C(=O)Nc1ccc(S(F)(F)(F)(F)F)cc1` (racemic), the IC50 in assay [1] is 100 µM; in assay [2], 24.3 µM; in assay [3], 100 µM; in assay [4], 30.4 µM.

`CC(O)(COc1ccc(S(F)(F)(F)(F)F)cc1)C(=O)Nc1ccc(C(F)(F)F)cc1` (racemic): the IC50 in assay [1] stood at 11.7 µM; in assay [2], 12.9 µM; in assay [3], 14.7 µM; in assay [4], 27.4 µM.

On to `CC(O)(COc1cccc(S(F)(F)(F)(F)F)c1)C(=O)Nc1cccc(S(F)(F)(F)(F)F)c1` (racemic), for which the IC50 in assay [1] is 10.9 µM; in assay [2], 27.3 µM; in assay [3], 26.7 µM; in assay [4], 30.7 µM.

In the case of `CC(O)(COc1cccc(S(F)(F)(F)(F)F)c1)C(=O)Nc1ccc(C#N)cc1C(F)(F)F` (racemic), the IC50 in assay [1] worked out at 9.9 µM; in assay [2] it was 11.6 µM; in assay [3] it was 10.3 µM; in assay [4] it was 16.3 µM.

As to `CC(O)(COc1ccccc1OC(F)(F)F)C(=O)Nc1cccc(S(F)(F)(F)(F)F)c1` (racemic), the IC50 in assay [1] was found to be 16.1 µM; in assay [2], 30 µM; in assay [3], 27.7 µM; in assay [4], 38.1 µM.

As to `CC(O)(COc1ccc(C#N)cc1C(F)(F)F)C(=O)Nc1ccc(S(F)(F)(F)(F)F)cc1` (racemic), the IC50 is 100 µM in assay [1], 13.8 µM in assay [2], 100 µM in assay [3] and 21.2 µM in assay [4].

On to `CC(O)(CS(=O)(=O)c1cccc(S(F)(F)(F)(F)F)c1)C(=O)Nc1ccc(C#N)cc1C(F)(F)F` (racemic), for which the IC50 in assay [1] was 12.9 µM; in assay [2], 14.3 µM; in assay [3], 20.8 µM; in assay [4], 22.1 µM.
